Data set [1] is described as follows: Inhibition of full length HDAC1/MTA1 (162 to 354 residues) (unknown origin) transfected in HEK293F cells using BOC-Lys-AMC as substrate incubated for 30 mins by fluorescence based analysis. Further details: species or system Homo sapiens.
The target in a further data set is Histone deacetylase 1 (Homo sapiens, UniProt Q13547). The experiment in a line: Inhibition of HDAC1 (unknown origin) using Fluor de lys as substrate by fluorescence based analysis.
In data set [2] the target is T1, Protein deacetylase HDAC6 (Homo sapiens, UniProt Q9UBN7).
T1 sequence (Q9UBN7 whole entry): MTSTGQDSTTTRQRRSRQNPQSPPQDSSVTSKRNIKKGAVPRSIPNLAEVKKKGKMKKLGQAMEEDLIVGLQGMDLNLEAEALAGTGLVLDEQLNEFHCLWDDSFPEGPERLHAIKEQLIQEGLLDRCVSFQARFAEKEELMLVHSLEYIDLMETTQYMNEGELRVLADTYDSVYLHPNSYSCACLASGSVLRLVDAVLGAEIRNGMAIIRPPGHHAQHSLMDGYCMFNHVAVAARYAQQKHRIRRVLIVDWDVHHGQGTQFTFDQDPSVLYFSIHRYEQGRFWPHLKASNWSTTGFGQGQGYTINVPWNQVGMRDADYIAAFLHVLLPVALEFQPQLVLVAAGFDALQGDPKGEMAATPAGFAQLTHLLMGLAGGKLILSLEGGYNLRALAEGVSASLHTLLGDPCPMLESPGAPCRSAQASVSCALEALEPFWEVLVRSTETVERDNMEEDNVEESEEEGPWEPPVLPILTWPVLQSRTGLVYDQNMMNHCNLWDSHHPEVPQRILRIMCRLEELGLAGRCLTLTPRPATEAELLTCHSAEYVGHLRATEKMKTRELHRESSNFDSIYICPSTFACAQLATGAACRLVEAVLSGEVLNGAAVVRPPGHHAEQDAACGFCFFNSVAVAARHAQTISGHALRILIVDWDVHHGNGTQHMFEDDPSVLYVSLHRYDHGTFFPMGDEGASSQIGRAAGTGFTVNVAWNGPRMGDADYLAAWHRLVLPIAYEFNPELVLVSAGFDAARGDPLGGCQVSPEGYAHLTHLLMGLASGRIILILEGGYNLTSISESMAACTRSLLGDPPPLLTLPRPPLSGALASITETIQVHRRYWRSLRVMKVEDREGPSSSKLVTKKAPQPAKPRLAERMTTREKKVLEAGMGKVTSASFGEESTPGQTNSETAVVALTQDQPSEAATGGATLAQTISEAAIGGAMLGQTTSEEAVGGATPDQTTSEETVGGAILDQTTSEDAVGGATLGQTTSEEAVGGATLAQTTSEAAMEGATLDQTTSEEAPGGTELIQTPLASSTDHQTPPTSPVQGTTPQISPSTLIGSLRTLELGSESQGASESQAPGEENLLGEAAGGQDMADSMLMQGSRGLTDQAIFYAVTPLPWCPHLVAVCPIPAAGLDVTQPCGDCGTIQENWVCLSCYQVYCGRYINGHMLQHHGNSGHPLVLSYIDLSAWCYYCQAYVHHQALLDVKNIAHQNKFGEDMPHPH
The experiment in a line: Inhibition of HDAC6 (unknown origin) using Fluor de lys as substrate by fluorescence based analysis.

The next data set has as its target T2, Histone deacetylase 8 (Homo sapiens, UniProt Q9BY41).
T2 sequence (Q9BY41 whole entry): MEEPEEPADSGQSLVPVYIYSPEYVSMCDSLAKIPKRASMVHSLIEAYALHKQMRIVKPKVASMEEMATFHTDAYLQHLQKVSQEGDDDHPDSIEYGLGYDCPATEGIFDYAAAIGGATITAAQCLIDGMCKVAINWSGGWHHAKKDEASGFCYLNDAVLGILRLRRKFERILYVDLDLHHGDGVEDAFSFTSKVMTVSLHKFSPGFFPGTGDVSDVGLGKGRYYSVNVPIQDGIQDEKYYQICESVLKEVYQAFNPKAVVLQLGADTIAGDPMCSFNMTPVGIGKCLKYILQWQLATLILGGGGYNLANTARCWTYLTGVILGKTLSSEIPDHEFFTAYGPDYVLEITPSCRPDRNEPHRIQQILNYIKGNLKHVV
The experiment in a line: (§1) Inhibition of HDAC8 (unknown origin) using Fluor de lys as substrate by fluorescence based analysis.

The species named for data set [3] is Homo sapiens. The experiment in a line: Selectivity index, ratio of IC50 for inhibition of HDAC1 (unknown origin) to IC50 for inhibition of HDAC6 (unknown origin). The method in brief:
(§2)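 Ratio of IC50 values, each from a Fluor de Lys fluorogenic HDAC assay run in duplicate.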

Data set [4] is filed under the species Homo sapiens. The experiment in a line: Selectivity index, ratio of IC50 for inhibition of HDAC8 (unknown origin) to IC50 for inhibition of HDAC6 (unknown origin). In a few lines: as §2
In data set [5] the test system is A549. The experiment in a line: Antiproliferative activity against human A549 cells assessed as inhibition of cell growth incubated for 72 hrs by alamar blue assay. It is filed as functional, cell-based. The settings on record: A549, 72 h. The method in brief: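 Cells grown in IMDM with 20% FBS and penicillin/streptomycin at 37 °C, 5% CO2. Compound added to plated cells for 72 h. Alamar blue (1 mM solution) then added for 5–6 h, and fluorescence read at 530/590 nm. IC50 derived for single-agent treatment.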
On the technique in general: The colour change of resazurin is a common sign of viable cells or microbes.

Data set [6] concerns A549. The experiment in a line: Antiproliferative activity against human A549 cells assessed as inhibition of cell growth incubated for 72 hrs in presence of (R)-4-((3,4-dibenzyl-2,5-dioxopiperazin-1-yl)methyl)-N-hydroxybenzamide by alamar blue assay. The data set is classed as functional, cell-based. To be noted: A549, 72 h. In a few lines:
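Alamar blue assay in IMDM/20% FBS at 37 °C, 5% CO2. Cells were exposed to the two agents together for 72 h, with 5–6 h Alamar blue and fluorescence at 530/590 nm. IC50 in combination was determined. CI50 = IC50Ac/IC50As + IC50Bc/IC50Bs, comparing combination with single-agent IC50s.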

Another data set concerns RPMI-8226. The experiment in a line: cells. The data set is classed as functional, cell-based. The settings on record: Homo sapiens, RPMI-8226, 72 h.
In another data set the test system is U-266. The experiment in a line: cells. It is filed as functional, cell-based. The settings on record: Homo sapiens, U-266, 72 h.
The nature of data set [7]: Cytotoxicity against human HS5 cells assessed as inhibition of cell growth incubated for 72 hrs by alamar blue assay. It is filed as toxicity, cell-based. In a few lines:
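Cells were grown in IMDM with 20% FBS and penicillin/streptomycin at 37 °C in 5% CO2. Drug-treated cells were incubated 72 h. Alamar blue (1 mM solution) was then added for 5–6 h, and fluorescence read at 530/590 nm.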

Data set [8] can be described thus: Microsomal stability in human liver microsomes assessed as half life at 0.5 uM prewarmed for 5 mins followed by NADPH addition and measured for 90 mins by LC-MS/MS analysis. The data set is classed as ADME, Microsome. To be noted: time 95 min. The method in brief:
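Incubation held 0.8 mg/mL human liver microsomes, MgCl2, potassium phosphate buffer pH 7.4 and 0.5 μM compound. After 5 min prewarming at 37 °C, NADPH started the reaction.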
A general note: Liver microsomes are vesicles of endoplasmic reticulum, rich in cytochrome P450 enzymes.

Data set [9] deals with Histone deacetylase 8 (Homo sapiens) (UniProt Q9BY41). The description is as §1.

Counter-ions that a name gives are not always drawn. The source made the active and inactive calls. The rule behind the calls is not given here. Square brackets hold non-standard residues; d marks the D form. Peptide text beside a SMILES is read from it. * marks the point of attachment. Asu = N[C@@H](CCCCCC(=O)O)C(=O)O; X1 = CC(=O)[C@H](Cc1cnc[nH]1)N*; NHOH = ON* A value given as a limit tells only on which side of the number the result lay.

Chain of Histone deacetylase 1 (Q13547 whole entry): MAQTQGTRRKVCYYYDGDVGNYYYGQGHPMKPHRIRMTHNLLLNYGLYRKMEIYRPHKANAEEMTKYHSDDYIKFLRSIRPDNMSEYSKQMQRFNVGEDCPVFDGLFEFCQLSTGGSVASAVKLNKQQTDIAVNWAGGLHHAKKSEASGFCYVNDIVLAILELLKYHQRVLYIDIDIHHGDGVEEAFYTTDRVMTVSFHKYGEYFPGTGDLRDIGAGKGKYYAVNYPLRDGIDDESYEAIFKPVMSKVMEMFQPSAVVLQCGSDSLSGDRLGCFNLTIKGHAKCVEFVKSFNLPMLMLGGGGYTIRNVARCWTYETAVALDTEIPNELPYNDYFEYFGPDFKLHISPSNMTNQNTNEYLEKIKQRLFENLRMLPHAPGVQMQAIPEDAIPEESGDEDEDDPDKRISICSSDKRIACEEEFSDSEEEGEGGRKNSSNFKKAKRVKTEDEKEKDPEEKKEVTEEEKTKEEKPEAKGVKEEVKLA

For orientation: IC50 means the concentration that gives 50% inhibition. On to `CC(=O)[C@H](Cc1cnc[nH]1)NC(=O)[C@H](CCCN=C(N)N)NC(=O)[C@H](CCCCCC(=O)NO)NC(=O)CNC(=O)CN` (H-GG[Asu](NHOH)R-X1), for which the IC50 in data set [1] was 336 nM.
For the molecule `COc1cccc(CN2C(=O)CN(Cc3ccc(C(=O)NO)cc3)C(=O)[C@H]2Cc2ccccc2)c1`, the values for the IC50 (on Histone deacetylase 1; in data set [2]; on Histone deacetylase 8) were 8100 nM, 13.7 nM and 171 nM, respectively. Also, the Ratio IC50 turned out to be 591 in the data set listed under Homo sapiens [3] and 12 in the data set filed under Homo sapiens [4].
In the case of `O=C(NO)c1ccc(CC(=O)N(CCO)c2ccccc2)cc1`, the IC50 worked out at 1780 nM against Histone deacetylase 1 and 1990 nM on Histone deacetylase 8.
For the molecule `COc1cccc2c1C(=O)c1c(O)c3c(c(O)c1C2=O)C[C@@](O)(C(=O)CO)C[C@@H]3O[C@H]1C[C@H](N)[C@H](O)[C@H](C)O1` [DOXORUBICIN HYDROCHLORIDE], the IC50 in the data set with A549 [5] amounted to 255 nM; in the data set on A549 [6] it was 152 nM.
As to `CN1C(=O)CN(Cc2ccc(C(=O)NO)cc2)C(=O)C1Cc1ccccc1` (racemic), in data set [2], the IC50 worked out at 16.7 nM.
Turning to `O=C(NO)c1ccc(CN2CC(=O)N(Cc3cccc(Cl)c3)[C@H](Cc3ccccc3)C2=O)cc1`, the IC50 at Histone deacetylase 1 turned out to be 8550 nM; in data set [2] it was 10.5 nM; against Histone deacetylase 8, 150 nM; with RPMI-8226 it was 13400 nM; in the data set on U-266 it was 23100 nM. The results for the Ratio IC50 in the data set filed under Homo sapiens [3] and in the data set filed under Homo sapiens [4] were 838 and 14, respectively. In [7], the IC50 at 72 hrs is over 100000 nM.
The term half-life denotes the time in which the quantity being followed falls by half. As to `O=C(CCCCCCNC(=O)c1cnc(N(c2ccccc2)c2ccccc2)nc1)NO` [RICOLINOSTAT], the IC50 in the data set on RPMI-8226 was 9260 nM; with U-266 it was over 100000 nM. Also, in data set [8], the half-life at 0.5 µM is 7.5 h.
`O=C1CN(Cc2ccc(C(=O)NO)cc2)C(=O)[C@H](Cc2c[nH]c3ccccc23)N1`: the IC50 was determined as 6390 nM against Histone deacetylase 1, 6.64 nM in data set [2] and 112 nM on Histone deacetylase 8.
As for `O=C1CN(Cc2cccc(C(=O)NO)c2)C(=O)[C@H](Cc2ccccc2)N1`, the inhibition entry (at Histone deacetylase 1; in data set [9]) was “inactive” each time. This molecule returned an IC50 in [2] of 4190 nM.
Regarding `O=C(NO)c1ccc(CN2CC(=O)N(Cc3ccc(Cl)cc3)[C@H](Cc3ccccc3)C2=O)cc1`, the IC50 against Histone deacetylase 1 came out at 9200 nM; in data set [2], 11.7 nM; on Histone deacetylase 8, 130 nM. Moreover, the Ratio IC50 in the data set listed under Homo sapiens [3] worked out at 786; in the data set listed under Homo sapiens [4], 11.
With `O=C1CN(Cc2ccc(C(=O)NO)cc2)C(=O)[C@@H](Cc2ccccc2)N1`, the IC50 came to 8270 nM on Histone deacetylase 1; 8.62 nM in [2]; 30.9 nM at Histone deacetylase 8; 54400 nM in the data set with RPMI-8226; 86300 nM in the data set on U-266. The figures for the Ratio IC50 in the data set filed under Homo sapiens [3] and in the data set filed under Homo sapiens [4] were 959 and 4, respectively. The IC50 at 72 hrs in [7] was over 100000 nM.
Take `O=C(NO)c1ccc(CN2CC(=O)N(Cc3ccccc3Cl)[C@H](Cc3ccccc3)C2=O)cc1`: the IC50 against Histone deacetylase 1 is 8310 nM; in [2], 10.1 nM; against Histone deacetylase 8, 162 nM; in the data set on RPMI-8226, 12100 nM; in the data set with U-266, 23400 nM. Besides, the Ratio IC50 came out at 823 in the data set listed under Homo sapiens [3] and 16 in the data set listed under Homo sapiens [4]. Moreover, the IC50 at 72 hrs in [7] is over 100000 nM. For the same molecule, in [8], the half-life at 0.5 µM was 10.1 h.
With `O=C1CN(Cc2ccc(C(=O)NO)cc2)C(=O)[C@H](Cc2ccccc2)N1`, the IC50 against Histone deacetylase 1 worked out at 7200 nM; in [2], 17.5 nM; on Histone deacetylase 8 it was 15.6 nM. Besides, the Ratio IC50 came to 411 in the data set listed under Homo sapiens [3] and 0.9 in the data set listed under Homo sapiens [4].

The values are drawn from ChEMBL document CHEMBL5230083, “Novel 2, 5-diketopiperazine derivatives as potent selective histone deacetylase 6 inhibitors: Rational design, synthesis and antiproliferative activity” (Eur J Med Chem, 2020).
